ChEMBL document CHEMBL2157965, “Structure-based design of potent Bcl-2/Bcl-xL inhibitors with strong in vivo antitumor activity” (J Med Chem, 2012)
Active and inactive are the calls of the source. The calls are words filed in the database; no cut-off is given here.

Key:
NCI-H146 [1] = assay: Induction of cell death in human NCI-H146 cells after 24 hrs by trypan blue assay; format: functional, cell-based
Summary of the method: (§1)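 H146 cells were treated for 24 h across a range of concentrations. Cell death was scored by trypan blue assay.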

NCI-H146 [2] = assay: Induction of apoptosis in human NCI-H146 cells xenografted in SCID mouse assessed as caspase3 activation at 25 mg/kg, iv at 3 hrs by Western blot analysis; format: functional, organism-based; design: dose 25 mg/kg
Summary of the method: (§2)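 SCID mice bearing subcutaneous H146 tumors (about 100 mm3) received a single i.v. dose of 25 mg/kg or vehicle. Tumors were collected at 3, 6 and 24 h. Western blot of tumor tissue assessed PARP and caspase-3 and their cleaved forms, with GAPDH as loading control.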

Bcl-2-like protein 1 = Bcl-2-like protein 1 (Homo sapiens, UniProt Q07817); assay: Inhibition of human N-terminal His8-tagged Bcl-XL expressed in Escherichia coli BL21(DE3) assessed as inhibition of Fluorescein-labeled BAK binding after 1 to 2 hrs by fluorescence polarization assay
NCI-H146 [3] = assay: Induction of apoptosis in human NCI-H146 cells assessed as PARP cleavage after 24 hrs by Western blot analysis; format: functional, cell-based
Summary of the method: (§3)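 H146 cells were treated for 24 h at a range of concentrations. Lysates were probed by Western blot with rabbit antibodies to PARP and caspase-3, detecting the cleaved forms. GAPDH served as loading control.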

NCI-H146 [4] = assay: Induction of apoptosis in human NCI-H146 cells assessed as PARP cleavage after 2 hrs by Western blot analysis; format: functional, cell-based
[5] = Inhibition of human N-terminal His6-tagged Bcl2 isoform 2 expressed in Escherichia coli BL21(DE3) assessed as inhibition of Fluorescein-labeled BIM binding after 1 to 2 hrs by fluorescence polarization assay
NCI-H146 [6] = assay: Induction of apoptosis in human NCI-H146 cells assessed as increase in cytochrome c release at 30 nM after 2 hrs; format: functional, cell-based
Mus musculus [7] = assay: Toxicity in SCID mouse xenografted with human NCI-H146 cells assessed as weight loss at 25 mg/kg, iv administered 5 days a week for 2 weeks; format: organism-based; design: dose 25 mg/kg, route intravenous; conditions: in vivo
Summary of the method: (§4)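 SCID mice received 5 × 10^6 H146 cells with matrigel, injected subcutaneously on the dorsal side, one tumor per mouse. At 40–110 mm3 (mean 70 mm3), mice were randomized, 8 per group. Dosing was 25 mg/kg i.v. daily, 5 days/week for 2 weeks, versus vehicle. Tumor size and body weight were measured 3×/week during treatment and 2×/week afterwards.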

NCI-H146 [8] = assay: Induction of apoptosis in human NCI-H146 cells xenografted in SCID mouse assessed as caspase3 activation at 25 mg/kg, iv up to 24 hrs by Western blot analysis; format: functional, organism-based; design: dose 25 mg/kg; summary of the method: as §2
NCI-H146 [9] = assay: Induction of apoptosis in human NCI-H146 cells xenografted in SCID mouse assessed as PARP cleavage at 25 mg/kg, iv up to 24 hrs by Western blot analysis; format: functional, organism-based; design: dose 25 mg/kg; summary of the method: as §2
NCI-H146 [10] = assay: Antitumor activity against human NCI-H146 cells xenografted in SCID mouse assessed as tumor regression at 25 mg/kg, iv administered 5 days a week for 2 weeks relative to vehicle-treated control; format: functional, organism-based; design: dose 25 mg/kg; summary of the method: as §4
NCI-H146 [11] = assay: Antitumor activity against human NCI-H146 cells xenografted in SCID mouse assessed as tumor growth inhibition at 25 mg/kg, iv administered 5 days a week for 2 weeks relative to vehicle-treated control; format: functional, organism-based; design: dose 25 mg/kg; summary of the method: as §4
NCI-H1963 = assay: Antiproliferative activity against human NCI-H1963 cells after 4 days by WST8 assay; format: functional, cell-based; conditions: NCI-H1963, 96 h
Summary of the method: (§5)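 Growth inhibition was measured as described previously. IC50 values come from growth curves.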

Mus musculus [12] = assay: Toxicity in SCID mouse assessed as weight loss at 25 mg/kg, iv administered 5 days a week for 2 weeks; format: organism-based; design: dose 25 mg/kg, route intravenous; conditions: in vivo
[13] = molecular target: Induced myeloid leukemia cell differentiation protein Mcl-1 (Homo sapiens, UniProt Q07820); assay: Inhibition of human N-terminal His8-tagged Mcl1 expressed in Escherichia coli BL21(DE3) assessed as inhibition of Fluorescein-labeled BID binding after 1 to 2 hrs by fluorescence polarization assay
[14] = Antiproliferative activity against human NCI-H146 cells after 4 days by WST8 assay; format: functional, cell-based; conditions: NCI-H146, 96 h; summary of the method: as §5
NCI-H146 [15] = assay: Induction of apoptosis in human NCI-H146 cells xenografted in SCID mouse assessed as PARP cleavage at 25 mg/kg, iv at 3 hrs by Western blot analysis; format: functional, organism-based; design: dose 25 mg/kg; summary of the method: as §2
NCI-H146 [16] = assay: Induction of cell death in human NCI-H146 cells at 10 nM after 24 hrs by trypan blue assay; format: functional, cell-based; summary of the method: as §1
NCI-H146 [17] = assay: Induction of apoptosis in human NCI-H146 cells assessed as increase in cytochrome c release after 2 hrs; format: functional, cell-based
NCI-H146 [18] = assay: Induction of apoptosis in human NCI-H146 cells assessed as caspase3 activation after 24 hrs by Western blot analysis; format: functional, cell-based; summary of the method: as §3
NCI-H1417 = assay: Antiproliferative activity against human NCI-H1417 cells after 4 days by WST8 assay; format: functional, cell-based; conditions: NCI-H1417, 96 h; summary of the method: as §5
NCI-H146 [19] = assay: Induction of apoptosis in human NCI-H146 cells assessed as PARP cleavage at 30 nM after 2 hrs by Western blot analysis; format: functional, cell-based
[20] = Antitumor activity against human NCI-H146 cells xenografted in SCID mouse assessed as tumor size at 25 mg/kg, iv administered 5 days a week for 2 weeks measured on day 92 ( Rvb = 800 mm3); format: functional; summary of the method: as §4

Sequence of Bcl-2-like protein 1 (Q07817 whole entry): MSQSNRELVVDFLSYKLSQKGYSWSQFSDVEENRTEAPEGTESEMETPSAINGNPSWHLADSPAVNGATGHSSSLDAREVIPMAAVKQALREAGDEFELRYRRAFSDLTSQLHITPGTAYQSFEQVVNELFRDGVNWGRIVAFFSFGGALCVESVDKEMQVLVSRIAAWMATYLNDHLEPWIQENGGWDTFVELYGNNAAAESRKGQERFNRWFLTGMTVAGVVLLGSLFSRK
Sequence of Induced myeloid leukemia cell differentiation protein Mcl-1 (Q07820 whole entry): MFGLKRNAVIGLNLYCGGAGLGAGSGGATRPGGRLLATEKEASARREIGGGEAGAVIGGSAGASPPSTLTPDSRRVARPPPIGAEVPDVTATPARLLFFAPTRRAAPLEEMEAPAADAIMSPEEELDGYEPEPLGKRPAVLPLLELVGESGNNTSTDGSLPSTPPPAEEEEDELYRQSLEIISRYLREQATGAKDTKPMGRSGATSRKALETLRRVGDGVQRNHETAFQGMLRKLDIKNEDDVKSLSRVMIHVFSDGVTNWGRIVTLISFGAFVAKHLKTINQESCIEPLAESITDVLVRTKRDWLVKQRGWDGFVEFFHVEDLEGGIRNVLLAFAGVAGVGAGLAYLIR

CCn1c(C)c(C(=O)O)c(-c2cccc(N3CCN(c4ccc(NS(=O)(=O)c5ccc(N[C@H](CCN(C)C)CSc6ccccc6)c([N+](=O)[O-])c5)cc4)CC3)c2)c1-c1ccc(Cl)cc1
Activity (NCI-H146 [1]): Dose-dependent effect
Activity (NCI-H146 [2]): Active
IC50 (Bcl-2-like protein 1): 6.6 nM
Ki (Bcl-2-like protein 1): < 1 nM
Activity (NCI-H146 [3]): Dose-dependent effect
Activity (NCI-H146 [4]): Dose-dependent effect
IC50 [5]: 2 nM
Ki [5]: < 0.6 nM
Activity (NCI-H146 [6]): Active
Activity (Mus musculus [7]): < 10%
Activity (NCI-H146 [8]): Active
Activity (NCI-H146 [9]): Active
Activity (NCI-H146 [10]): Active
TGI (NCI-H146 [11]): Active
IC50 (NCI-H1963): 4.5 nM
Activity (Mus musculus [12]): Non-toxic
IC50 [13]: > 2000 nM
IC50 [14]: 8.1 nM
Activity (NCI-H146 [15]): Active
Activity (NCI-H146 [16]): Active
Activity (NCI-H146 [17]): Dose-dependent effect
Activity (NCI-H146 [18]): Dose-dependent effect
IC50 (NCI-H1417): 17.7 nM
Activity (NCI-H146 [19]): Active
Activity [20]: 200 mm3
